Tests used:
Giardia intestinalis = assay: In vitro bioassay of antigiardial activity; type: cell-based; settings: Giardia duodenalis, read-out: Antigiardial activity, IC50, Giardia intestinalis
[1] = DPPH radical scavenging assay; settings: mean±SD
How it was run: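 Test compound in methanol at 50, 75 and 100 was added to 0.005% (w/v) DPPH in methanol. Incubation was 45 min at room temperature, with absorbance read at 517 nm against a blank. Inhibition (%) = [(controlA − sampleA)/[…]]×100, where the control held all reagents except the test compound. Triplicate runs; IC50 taken from a fitted line to the plot.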

[2] = tested on: selected bacteria strains; assay: Disc diffusion method, overall statements on the selected bacteria strains; type: cell-based; settings: selected Gram-positive and Gram-negative strains, inhibition zones
How it was run: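 Clinical isolates from Kirkuk Hospital were cultured on agar in Petri dishes. Test compound was dissolved in DMSO at 60 µg/mL, with DMSO alone tested alongside. Plates were incubated 24 h at 37 °C, pH 7.4±0.2. Inhibition-zone diameter around the disc was scored: − none; + 10–15 mm; ++ 15–20 mm; +++ ≥20 mm.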

Row | IC50 (Giardia intestinalis) [µM] | DPPH radical scavenging, IC50 ([1]; fitted line to a plot, triplicate) | SMILES | antibacterial activity (in words) [2] | DPPH radical scavenging, inhibition at 50 µg/mL ([1]; compound concentration 50 µg/mL, 45 min, 517 nm) [%] | DPPH radical scavenging, inhibition at 75 µg/mL ([1]; compound concentration 75 µg/mL, 45 min, 517 nm) [%] | DPPH radical scavenging, inhibition at 100 µg/mL ([1]; compound concentration 100 µg/mL, 45 min, 517 nm) [%]
1 | 3.71 ± 0.27 | ns (No scavenging activity) | Cc1ncc([N+](=O)[O-])n1CCO [Metronidazole] | no antibacterial activity | – | – | –
2 | – | – | O=C1O[C@H]([C@@H](O)CO)C(O)=C1O [Ascorbic acid] | – | 78.01±0.75 | 81.01±0.85 | 84.21±0.41

Reference: publication PMC9989235 (Iranian Journal of Medical Sciences, 2023)
